Reference: ChEMBL document CHEMBL4715779, “In vivo effective dibenzo[b,d]furan-1-yl-thiazoles as novel PDE-4 inhibitors” (Bioorg Med Chem, 2016)

Legend:
[1] = biological target: T1, 3',5'-cyclic-AMP phosphodiesterase 4B (Homo sapiens, UniProt Q07343); test: Inhibition of human PDE4B using [3H]cAMP as substrate at 100 nM incubated for 5 mins followed by substrate addition and measured after 10 mins by scintillation proximity assay relative to control; details: time 15.0 min
Summary of the method: (§1)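 Purified human PDE-4B2 in 50 mM Tris pH 7.4, 8.3 mM Mg2+, 1% DMSO final, enzyme converting 10–20% of substrate; 5 min pre-incubation at 37 °C, then 0.5 µM cAMP with ~50,000 cpm [3H]-cAMP for 10 min; stopped with yttrium silicate SPA beads containing 18 mM ZnSO4, read after >30 min settling. Background = no enzyme; IC50 from 8–10-point 4-parameter fit.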

[2] = biological target: T1, 3',5'-cyclic-AMP phosphodiesterase 4B; test: Inhibition of human PDE4B using [3H]cAMP as substrate incubated for 5 mins followed by substrate addition and measured after 10 mins by scintillation proximity assay; summary of the method: as §1
PBMC [3] = test: Inhibition of PDE-4 in human PBMC assessed as LPS-induced TNFalpha production at 1000 nM incubated for 15 mins followed by LPS stimulation and measured after 18 hrs by ELISA relative to control; details: time 1095.0 min
Summary of the method: (§2)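 PBMC isolated from healthy volunteers' blood in cell preparation tubes, suspended in RPMI; 0.5 million cells/well pre-incubated with compound 15 min at 37 °C, then stimulated with E. coli LPS (B4) 1 µg/mL for 18 h at 37 °C, 5% CO2; medium TNF-α measured by ELISA.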

PBMC [4] = test: Inhibition of PDE-4 in human PBMC assessed as LPS-induced TNFalpha production at 100 nM incubated for 15 mins followed by LPS stimulation and measured after 18 hrs by ELISA relative to control; details: time 1095.0 min; summary of the method: as §2
[5] = Inhibition of PDE-4 in human PBMC assessed as LPS-induced TNFalpha production incubated for 15 mins followed by LPS stimulation and measured after 18 hrs by ELISA relative to control; summary of the method: as §2
[6] = Genotoxicity in Salmonella typhimurium TA100 in presence of rat liver S9 fraction at 0.039 to 5 mg by Ames test; assay type: toxicity, subcellular, Salmonella enterica subsp. enterica serovar Typhimurium; details: dose 0.039-5 mg
Summary of the method: (§3)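 Ames reverse mutation test in S. typhimurium TA98 and TA100 with rat liver S9 activation, doses 0.039–5 mg/plate (eight levels); mutagenicity and cytotoxicity scored.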

[7] = Genotoxicity in Salmonella typhimurium TA98 in presence of rat liver S9 fraction at 0.039 to 5 mg by Ames test; assay type: toxicity, subcellular, Salmonella enterica subsp. enterica serovar Typhimurium; details: dose 0.039-5 mg; summary of the method: as §3
Rattus norvegicus [8] = test: Antiinflammatory activity in Sprague-Dawley rat model of LPS-induced COPD and asthma assessed as reduction in neutrophil influx in BALF at 10 mg/kg, po administered 30 mins before LPS stimulation and measured after 6 hrs relative to control; assay type: functional; details: time 6.5 hrs
Mus musculus [9] = test: Antiinflammatory activity in Swiss albino mouse model of LPS-induced sepsis assessed as reduction in TNFalpha production at 0.3 mg/kg, po administered 30 mins before LPS stimulation and measured after 90 min by ELISA relative to control; assay type: functional; details: 2 h, time 120 min
Summary of the method: (§4)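 Female Swiss albino mice fasted 20 h with water, dosed orally in 0.5% Tween 80/0.25% CMC sodium; vehicle-only controls. 500 µg E. coli LPS (B4) in PBS i.p. 30 min later; retro-orbital bleed 90 min post-LPS, blood held overnight at 4 °C, serum TNF-α by mouse ELISA; % inhibition.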

Mus musculus [10] = test: Antiinflammatory activity in Swiss albino mouse model of LPS-induced sepsis assessed as reduction in TNFalpha production at 1 mg/kg, po administered 30 mins before LPS stimulation and measured after 90 min by ELISA relative to control; assay type: functional; details: 2 h, time 120 min; summary of the method: as §4
Mus musculus [11] = test: Antiinflammatory activity in Swiss albino mouse model of LPS-induced sepsis assessed as reduction in TNFalpha production at 3 mg/kg, po administered 30 mins before LPS stimulation and measured after 90 min by ELISA relative to control; assay type: functional; details: 2 h, time 120 min; summary of the method: as §4
[12] = Tmax in Wistar rat at 10 mg/kg, po; assay type: ADME, organism-based; details: in vivo
[13] = Cmax in Wistar rat at 10 mg/kg, po; assay type: ADME, organism-based; design: route oral, dose 10 mg/kg; details: in vivo
[14] = AUClast in Wistar rat at 10 mg/kg, po; assay type: ADME, organism-based; design: dose 10 mg/kg; details: in vivo
[15] = Half life in Wistar rat at 10 mg/kg, po; assay type: ADME, organism-based; details: in vivo
[16] = Oral bioavailability in Wistar rat at 10 mg/kg; assay type: ADME, organism-based; details: in vivo
[17] = Initial concentration in Wistar rat at 5 mg/kg, iv; assay type: ADME, organism-based; details: in vivo
[18] = AUClast in Wistar rat at 5 mg/kg, iv; assay type: ADME, organism-based; design: dose 5 mg/kg; details: in vivo
[19] = Volume of distribution in Wistar rat at 5 mg/kg, iv; assay type: ADME, organism-based; details: in vivo
[20] = Clearance in Wistar rat at 5 mg/kg, iv; assay type: ADME, organism-based; details: in vivo
[21] = Half life in Wistar rat at 5 mg/kg, iv; assay type: ADME, organism-based; details: in vivo
Rattus norvegicus [22] = test: Antiinflammatory activity in Sprague-Dawley rat model of LPS-induced COPD and asthma assessed as reduction in total cell count in BALF at 0.1 mg/kg, po administered 30 mins before LPS stimulation and measured after 6 hrs relative to control; assay type: functional; details: time 6.5 hrs
Rattus norvegicus [23] = test: Antiinflammatory activity in Sprague-Dawley rat model of LPS-induced COPD and asthma assessed as reduction in total cell count in BALF at 0.3 mg/kg, po administered 30 mins before LPS stimulation and measured after 6 hrs relative to control; assay type: functional; details: time 6.5 hrs
Rattus norvegicus [24] = test: Antiinflammatory activity in Sprague-Dawley rat model of LPS-induced COPD and asthma assessed as reduction in total cell count in BALF at 1 mg/kg, po administered 30 mins before LPS stimulation and measured after 6 hrs relative to control; assay type: functional; details: time 6.5 hrs
Rattus norvegicus [25] = test: Antiinflammatory activity in Sprague-Dawley rat model of LPS-induced COPD and asthma assessed as reduction in total cell count in BALF at 3 mg/kg, po administered 30 mins before LPS stimulation and measured after 6 hrs relative to control; assay type: functional; details: time 6.5 hrs
Rattus norvegicus [26] = test: Antiinflammatory activity in Sprague-Dawley rat model of LPS-induced COPD and asthma assessed as reduction in total cell count in BALF at 10 mg/kg, po administered 30 mins before LPS stimulation and measured after 6 hrs relative to control; assay type: functional; details: time 6.5 hrs
Rattus norvegicus [27] = test: Antiinflammatory activity in Sprague-Dawley rat model of LPS-induced COPD and asthma assessed as reduction in total cell count in BALF at 30 mg/kg, po administered 30 mins before LPS stimulation and measured after 6 hrs relative to control; assay type: functional; details: time 6.5 hrs
Rattus norvegicus [28] = test: Antiinflammatory activity in Wistar rat model of LPS-induced uveitis assessed as reduction in infiltrating cells in aqueous humor at 0.1 mg/kg, po administered 24 hrs after LPS stimulation and measured after 1 hr by hemocytometry relative to control; assay type: functional
Rattus norvegicus [29] = test: Antiinflammatory activity in Wistar rat model of LPS-induced uveitis assessed as reduction in infiltrating cells in aqueous humor at 0.5 mg/kg, po administered 24 hrs after LPS stimulation and measured after 1 hr by hemocytometry relative to control; assay type: functional
Rattus norvegicus [30] = test: Antiinflammatory activity in Wistar rat model of LPS-induced uveitis assessed as reduction in infiltrating cells in aqueous humor at 1 mg/kg, po administered 24 hrs after LPS stimulation and measured after 1 hr by hemocytometry relative to control; assay type: functional
Rattus norvegicus [31] = test: Antiinflammatory activity in Wistar rat model of LPS-induced uveitis assessed as reduction in infiltrating cells in aqueous humor at 3 mg/kg, po administered 24 hrs after LPS stimulation and measured after 1 hr by hemocytometry relative to control; assay type: functional
Rattus norvegicus [32] = test: Antiinflammatory activity in Wistar rat model of LPS-induced uveitis assessed as reduction in infiltrating cells in aqueous humor at 10 ug/10ul/eye administered 24 hrs after LPS stimulation and measured after 1 hr by hemocytometry relative to control; assay type: functional; details: dose 10 µg

T1 sequence (Q07343 whole entry): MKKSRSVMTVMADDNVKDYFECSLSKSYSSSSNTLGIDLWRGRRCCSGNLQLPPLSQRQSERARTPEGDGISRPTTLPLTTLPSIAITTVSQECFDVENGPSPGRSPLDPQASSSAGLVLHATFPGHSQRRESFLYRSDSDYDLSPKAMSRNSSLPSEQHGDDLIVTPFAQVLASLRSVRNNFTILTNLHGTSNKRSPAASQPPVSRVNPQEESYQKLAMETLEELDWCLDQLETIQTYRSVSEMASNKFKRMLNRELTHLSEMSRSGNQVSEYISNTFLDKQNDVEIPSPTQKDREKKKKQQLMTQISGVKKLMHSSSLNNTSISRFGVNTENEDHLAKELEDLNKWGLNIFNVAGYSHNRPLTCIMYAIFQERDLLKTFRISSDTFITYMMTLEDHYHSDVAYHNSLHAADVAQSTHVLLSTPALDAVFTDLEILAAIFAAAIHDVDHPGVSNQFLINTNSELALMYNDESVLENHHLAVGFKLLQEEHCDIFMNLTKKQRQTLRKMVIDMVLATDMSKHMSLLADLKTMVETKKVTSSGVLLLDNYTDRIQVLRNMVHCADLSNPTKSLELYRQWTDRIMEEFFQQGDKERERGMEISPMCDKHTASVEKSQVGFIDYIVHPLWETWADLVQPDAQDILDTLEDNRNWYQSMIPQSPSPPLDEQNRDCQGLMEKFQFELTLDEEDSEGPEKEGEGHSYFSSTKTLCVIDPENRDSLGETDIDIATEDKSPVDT

O=C(NC1CCC(O)CC1)c1csc(-c2ccc(OC(F)F)c3oc4ccccc4c23)n1 (configuration not stated)
inhibition [1]: 65.3% | IC50 [2]: 63.5 nM | inhibition (PBMC [3]): 93.8% | inhibition (PBMC [4]): 77.7% | IC50 [5]: 31 nM | Activity [6]: Non-Toxic | Activity [7]: Non-Toxic | inhibition in vivo at 10 mg/kg (Rattus norvegicus [8]): 58% | inhibition in vivo at 0.3 mg/kg (Mus musculus [9]): 16.4% | inhibition in vivo at 1 mg/kg (Mus musculus [10]): 34.2% | inhibition in vivo at 3 mg/kg (Mus musculus [11]): 82.2% | Tmax [12]: 4.8 h | Cmax [13]: 1400 ng/mL | AUC(0-t) [14]: 11500 ng·h/mL | half-life [15]: 300 min | bioavailability [16]: 42% | C0 [17]: 4000 ng/mL | AUC(0-t) [18]: 13700 ng·h/mL | Vd [19]: 1 L/kg | clearance [20]: 6.67 mL/min/kg | half-life [21]: 114 min | inhibition in vivo at 0.1 mg/kg (Rattus norvegicus [22]): 52.8% | inhibition in vivo at 0.3 mg/kg (Rattus norvegicus [23]): 34.6% | inhibition in vivo at 1 mg/kg (Rattus norvegicus [24]): 60.7% | inhibition in vivo at 3 mg/kg (Rattus norvegicus [25]): 70.9% | inhibition in vivo at 10 mg/kg (Rattus norvegicus [26]): 75.2% | inhibition in vivo at 30 mg/kg (Rattus norvegicus [27]): 78.7% | inhibition in vivo at 0.1 mg/kg (Rattus norvegicus [28]): 43.6% | inhibition in vivo at 0.5 mg/kg (Rattus norvegicus [29]): 54.4% | inhibition in vivo at 1 mg/kg (Rattus norvegicus [30]): 90.3% | inhibition in vivo at 3 mg/kg (Rattus norvegicus [31]): 96.9%

C[C@@H]1C[C@H]2[C@@H]3CCC4=CC(=O)C=C[C@]4(C)[C@@]3(F)[C@@H](O)C[C@]2(C)[C@@]1(O)C(=O)CO [DEXAMETHASONE]
inhibition (INH) (Rattus norvegicus [32]): 79.1%
